Reference: ChEMBL document CHEMBL1129602, “Indole derivatives as a new class of steroid 5 alpha-reductase inhibitors” (J Med Chem, 1996)
Where “and” joins values, the source holds several entries; their conditions need not be identical. Equal entries are not always repeated.

Columns and labels:
Rattus norvegicus [1] = test: Percent conversion of testosterone to dihydrotestosterone in prostate of rats at 30 mg/kg of compound given perorally; assay type: functional, Prostate gland; conditions: route oral
Summary of the method: (§1)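 Rats dosed orally at 1–30 mg/kg, with controls at 0 mg/kg. Prostates removed 4 h later and homogenized. Testosterone and DHT in the homogenate measured by radioimmunoassay and expressed as % conversion of T to DHT. Mean ± SEM of four rats. Groups compared with the 0 mg/kg control by Dunnett test.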

Rattus norvegicus [2] = test: Concentration of testosterone (T) and DHT in homogenate was determined by radio immunoassay. Values are presented of Four rats, at dose mg/kg, p.o. =10.; assay type: functional; summary of the method: as §1
Rattus norvegicus [3] = test: Percent conversion of testosterone to dihydrotestosterone in prostate of rats at 0 mg/kg of compound given perorally; assay type: functional, Prostate gland; conditions: route oral; summary of the method: as §1
Rattus norvegicus [4] = test: Percent conversion of testosterone to dihydrotestosterone in prostate of rats at 3 mg/kg of compound given perorally; assay type: functional, Prostate gland; conditions: route oral; summary of the method: as §1
[5] = Compound was tested in vitro for inhibitory activity against 5-alpha reductase isozyme homogenated from transfected Namalwa; assay type: functional
Summary of the method: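 Homogenate of Namalwa cells transfected to express human type 2 isozyme, 40 μg cellular protein per assay. Buffer 0.1 M Na2HPO4–citrate pH 5.5 with 0.3 μM [14C]testosterone and 2 mM NADPH, across a range of drug concentrations. IC50 given as mean ± SEM of three separate experiments.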

Rattus norvegicus [6] = test: Percent conversion of testosterone to dihydrotestosterone in prostate of rats at 10 mg/kg of compound given perorally; assay type: functional, Prostate gland; conditions: route oral; summary of the method: as §1
[7] = biological target: T1, 3-oxo-5-alpha-steroid 4-dehydrogenase 1 (Rattus norvegicus, UniProt P24008); test: 5 alpha- reductase inhibitory activity; assay type: functional
T1 sequence (P24008 whole entry): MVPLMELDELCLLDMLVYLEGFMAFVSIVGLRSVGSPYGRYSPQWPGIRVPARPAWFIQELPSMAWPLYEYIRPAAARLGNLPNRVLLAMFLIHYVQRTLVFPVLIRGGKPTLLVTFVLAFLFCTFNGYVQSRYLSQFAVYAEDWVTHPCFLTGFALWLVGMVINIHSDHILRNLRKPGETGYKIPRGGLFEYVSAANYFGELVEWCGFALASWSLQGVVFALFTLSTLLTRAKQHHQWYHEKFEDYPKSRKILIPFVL

Rattus norvegicus [8] = test: Percent conversion of testosterone to dihydrotestosterone in prostate of rats at 1 mg/kg of compound given perorally; assay type: functional, Prostate gland; conditions: route oral; summary of the method: as §1
[9] = biological target: T2, 3-oxo-5-alpha-steroid 4-dehydrogenase 2 (Rattus norvegicus, UniProt P31214); test: Compound was tested in vitro for inhibitory activity against type 2 5-alpha reductase Isozyme homogenated from rat epididymis; assay type: functional
T2 sequence (P31214 whole entry): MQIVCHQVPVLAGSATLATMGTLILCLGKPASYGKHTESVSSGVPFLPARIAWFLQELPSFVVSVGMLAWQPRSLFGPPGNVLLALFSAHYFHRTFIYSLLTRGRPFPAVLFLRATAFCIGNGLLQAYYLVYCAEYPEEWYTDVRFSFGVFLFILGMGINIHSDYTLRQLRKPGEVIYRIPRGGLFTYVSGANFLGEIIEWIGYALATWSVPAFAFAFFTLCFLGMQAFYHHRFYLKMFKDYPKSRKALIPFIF
Summary of the method: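 Epididymal particulates from male Wistar rats (200–300 g), pelleted at 100000g for 0.5 h. Compounds added in ethanol. Incubated 37 °C for 10 min, then stopped and extracted with ethyl acetate. Inhibition taken from [14C]DHT conversion versus a blank.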

[10] = biological target: T3, 3-oxo-5-alpha-steroid 4-dehydrogenase 1 (Rattus norvegicus) (UniProt P24008); test: Inhibitory activity of compound towards 5-alpha reductase from rat =; conditions: 100 nM
T3 sequence (whole entry): T1 sequence (P24008 whole entry)

Structure (SMILES) | Conversion (Rattus norvegicus [1]) [%] | Conversion (Rattus norvegicus [2]) [%] | Conversion (Rattus norvegicus [3]) | Conversion (Rattus norvegicus [4]) [%] | IC50 [5] [nM] | Conversion (Rattus norvegicus [6]) [%] | IC50 [7] [nM] | Conversion (Rattus norvegicus [8]) [%] | IC50 [9] [nM] | IC50 [10] [nM]
CCCC(CCC)n1ccc2cc(/C(=C/C(=O)Nc3ccccc3OCCCC(=O)O)CC)ccc21 | 73 | 84 | 96% | 87 | 341 | 84 | – | – | – | –
C/C(=C\C(=O)Nc1ccccc1OCCCC(=O)O)c1ccc2c(ccn2C(c2ccccc2)c2ccccc2)c1 | – | – | – | – | – | – | 5.6 | – | – | –
CC(C)(C)NC(=O)[C@H]1CC[C@H]2[C@@H]3CC[C@H]4NC(=O)C=C[C@]4(C)[C@H]3CC[C@]12C [FINASTERIDE] | 39 | – | 84% | 49 | 0.58 | 50 | – | 64 | 2.1 | 10
C/C(=C\C(=O)Nc1ccccc1OCCCC(=O)O)c1ccc2c(ccn2C(c2ccc(F)cc2)c2ccc(F)cc2)c1 | 62 | – | 98% and 93% | – | 215 | 85 | – | – | – | –
CC/C(=C\C(=O)Nc1ccccc1OCCCC(=O)O)c1ccc2c(ccn2C(c2ccccc2)c2ccccc2)c1 | – | – | – | – | – | – | 2.5 | – | – | –
CC/C(=C\C(=O)Nc1ccccc1OCCCC(=O)O)c1ccc2c(ccn2C(c2ccc(F)cc2)c2ccc(F)cc2)c1 | 50 | – | 94% | 76 | 357 | 70 | – | – | – | –
Cc1c(O[C@@H](C)c2ccc(CC(C)C)cc2)ccc(C(=O)Nc2ccccc2OCCCC(=O)O)c1C (racemic) | 54 | – | 91% | 88 | 78.7 | 56 | – | 82 | – | –
